SMILES strings stand for the structures.

The text below walks through data of ChEMBL document CHEMBL4196042, “Novel indanone derivatives as MAO B/H3R dual-targeting ligands for treatment of Parkinson's disease” (Eur J Med Chem, 2018).

Data set [1] deals with T1, Histamine H3 receptor (Homo sapiens, UniProt Q9Y5N1). In words: Displacement of [3H]-N-alpha-methylhistamine from human H3R expressed in HEK293 cell membranes after 90 mins by liquid scintillation counting method. An outline of the steps: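 Membranes (20 µg) from HEK-293 cells stably expressing human H3R were incubated with 2 nM [3H]-N-α-methylhistamine and at least seven test concentrations. Incubation was 90 min at room temperature, with shaking, in 75 mM Tris/HCl (pH 7.4), 12.5 mM MgCl2 and 100 mM NaCl. Nonspecific binding used 10 µM pitolisant. Counting was by liquid scintillation; Ki came from Cheng-Prusoff on one-site competition fits, at least in duplicate.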
T1 sequence (Q9Y5N1 whole entry): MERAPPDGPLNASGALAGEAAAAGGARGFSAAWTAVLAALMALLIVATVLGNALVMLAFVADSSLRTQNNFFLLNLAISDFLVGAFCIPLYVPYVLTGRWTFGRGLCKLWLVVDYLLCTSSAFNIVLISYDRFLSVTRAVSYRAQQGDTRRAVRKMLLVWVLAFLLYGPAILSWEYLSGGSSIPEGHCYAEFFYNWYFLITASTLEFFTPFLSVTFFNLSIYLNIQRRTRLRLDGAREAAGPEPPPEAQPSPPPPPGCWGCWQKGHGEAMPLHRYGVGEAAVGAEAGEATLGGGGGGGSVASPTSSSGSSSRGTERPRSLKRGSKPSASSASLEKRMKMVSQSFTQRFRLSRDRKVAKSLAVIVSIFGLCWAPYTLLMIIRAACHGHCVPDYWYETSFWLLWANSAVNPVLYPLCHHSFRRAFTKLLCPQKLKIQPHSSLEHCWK

The target in data set [2] is T2, Amine oxidase [flavin-containing] B (Homo sapiens, UniProt P27338).
T2 sequence (P27338 whole entry): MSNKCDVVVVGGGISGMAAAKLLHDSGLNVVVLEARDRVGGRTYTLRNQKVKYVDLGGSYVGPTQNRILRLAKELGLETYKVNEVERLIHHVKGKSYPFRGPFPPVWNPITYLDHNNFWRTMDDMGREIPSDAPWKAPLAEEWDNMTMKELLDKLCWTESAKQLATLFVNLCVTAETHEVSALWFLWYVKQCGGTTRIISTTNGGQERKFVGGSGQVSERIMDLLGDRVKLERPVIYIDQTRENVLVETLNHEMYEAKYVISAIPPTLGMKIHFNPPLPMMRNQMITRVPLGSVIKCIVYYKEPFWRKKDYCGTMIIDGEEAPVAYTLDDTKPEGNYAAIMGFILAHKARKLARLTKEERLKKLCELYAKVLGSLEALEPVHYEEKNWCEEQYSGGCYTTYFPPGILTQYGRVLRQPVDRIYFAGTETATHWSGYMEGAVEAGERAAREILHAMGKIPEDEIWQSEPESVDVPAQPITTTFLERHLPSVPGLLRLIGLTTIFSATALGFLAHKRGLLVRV
In words: Inhibition of human MAO-B expressed in baculovirus infected insect cell membranes at 10 uM using kynuramine as substrate by continuous spectrophotometric method relative to control.

The target of data set [3] is T3, Amine oxidase [flavin-containing] A (Homo sapiens, UniProt P21397).
T3 sequence (P21397 whole entry): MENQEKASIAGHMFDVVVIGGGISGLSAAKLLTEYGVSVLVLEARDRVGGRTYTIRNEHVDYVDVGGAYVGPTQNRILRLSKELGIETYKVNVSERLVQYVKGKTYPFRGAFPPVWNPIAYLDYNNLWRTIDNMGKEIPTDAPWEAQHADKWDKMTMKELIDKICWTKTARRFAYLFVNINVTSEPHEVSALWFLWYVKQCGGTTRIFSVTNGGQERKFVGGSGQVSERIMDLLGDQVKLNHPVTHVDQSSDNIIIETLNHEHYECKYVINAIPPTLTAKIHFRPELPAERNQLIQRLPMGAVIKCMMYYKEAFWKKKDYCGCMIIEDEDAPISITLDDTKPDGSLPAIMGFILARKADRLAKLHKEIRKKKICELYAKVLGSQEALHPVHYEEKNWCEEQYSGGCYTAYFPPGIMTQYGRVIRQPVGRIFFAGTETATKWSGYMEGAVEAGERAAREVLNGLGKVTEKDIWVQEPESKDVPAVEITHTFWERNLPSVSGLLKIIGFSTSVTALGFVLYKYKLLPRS
The experiment in a line: Inhibition of human MAO-A expressed in baculovirus infected insect cell membranes at 10 uM using kynuramine as substrate by continuous spectrophotometric method relative to control.

The target of data set [4] is T2, Amine oxidase [flavin-containing] B. The experiment in a line: Inhibition of human MAO-B expressed in baculovirus infected insect cell membranes at 2 uM using kynuramine as substrate after 15 to 20 mins by discontinuous fluorimetric method relative to control. The procedure, abridged:
(§1)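 Single-point screen (10, 2 or 5 µM) on human recombinant membrane-bound MAO A or MAO B. Kynuramine was used at 2×KM (KM 30 µM for MAO A, 20 µM for MAO B) in 50 mM potassium phosphate, pH 7.4, 37°C for 20 min, started with enzyme and stopped with 2 N NaOH. 4-Hydroxyquinoline was read fluorimetrically (Ex 320, Em 405 nm) as % of no-inhibitor control; at least two independent experiments in duplicate.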

Data set [5] shares this target. In words: Inhibition of human MAO-B expressed in baculovirus infected insect cell membranes using kynuramine as substrate preincubated for 30 mins followed by substrate addition measured after 15 to 20 mins by discontinuous fluorimetric method.
Data set [6] addresses T3, Amine oxidase [flavin-containing] A. The experiment in a line: Inhibition of human MAO-A expressed in baculovirus infected insect cell membranes using kynuramine as substrate after 15 to 20 mins by discontinuous fluorimetric method. The procedure, abridged:
(§2)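 Human recombinant membrane-bound MAO A and MAO B were tested with inhibitor at 0.001–100 µM and kynuramine at 2×KM. Conditions were 50 mM potassium phosphate, pH 7.4, 20 min at 37°C, no preincubation, with NaOH stop and fluorimetric 4-hydroxyquinoline read-out. IC50 came from a three-parameter log-inhibitor fit with the bottom fixed at zero, from at least three independent experiments in at least duplicate. SI = IC50 MAO A / IC50 MAO B.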

Data set [7] deals with T2, Amine oxidase [flavin-containing] B. The experiment in a line: Reversible inhibition of human MAO-B expressed in baculovirus infected insect cell membranes using excess of kynuramine substrate preincubated for 30 to 60 mins followed by 50 fold compound dilution by fluorimetric method. An outline of the steps: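 MAO B (10 ng/µL) was preincubated with inhibitor at 10× IC50 for 0, 30 or 60 min at 37°C. […] Residual activity was measured fluorimetrically at saturating kynuramine (10×KM), as % of the matched no-inhibitor control. Data are from at least two independent experiments in duplicate, global fit.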

For data set [8] the target is unchanged. In words: Inhibition of human MAO-B expressed in baculovirus infected insect cell membranes using kynuramine as substrate after 15 to 20 mins by discontinuous fluorimetric method.
The species entered for the next data set is Homo sapiens. The experiment in a line: Selectivity index, ratio of IC50 for human MAO-A expressed in baculovirus infected insect cell membranes without preincubation with enzyme to IC50 for human MAO-B expressed in baculovirus infected insect cell membranes without preincubation with enzyme. An outline of the steps: as §2
Data set [9] concerns the target T2, Amine oxidase [flavin-containing] B. The experiment in a line: Inhibition of human MAO-B expressed in baculovirus infected insect cell membranes at 5 uM using kynuramine as substrate after 15 to 20 mins by discontinuous fluorimetric method relative to control. The procedure, abridged: as §1
Data set [10] deals with T1, Histamine H3 receptor. The experiment in a line: Displacement of [125I]iodoproxyfan from human H3R expressed in CHOK1 cell membranes after 60 mins by gamma counting method. Background: In a radioligand displacement assay an active substance lowers the binding of a labelled ligand.

For the compound `O=C1CCc2cc(OCCN3CCCCC3)ccc21`, the Ki (in general, a dissociation constant, usually derived from enzyme kinetics or from competition with a known ligand) at Histamine H3 receptor [1] amounted to 205 nM. In addition, the figures for the inhibition at 10 µM in data set [2] and in data set [3] were 26 to 50% and not above 25%, respectively.
`O=C1CCc2ccc(OCCCN3CCCCC3)cc21` yielded a Ki on Histamine H3 receptor [1] of 304 nM. Further, the inhibition (commonly the percentage by which the read-out fell short of the control) at 10 µM is 51 to 75% in data set [2] and not above 25% in data set [3].
Take `O=C1/C(=C/c2ccccc2)Cc2ccc(OCCCN3CCCCC3)cc21`: affinity on Histamine H3 receptor [1] was put at a Ki of 39 nM. The inhibition at 10 µM is 51 to 75% in [2] and not above 25% in [3].
Take `O=C1/C(=C/c2ccccc2)Cc2ccc(OCCN3CCCCC3)cc21`: affinity on Histamine H3 receptor [1] was put at a Ki of 696 nM. The figures for the inhibition at 10 µM in data set [2] and in data set [3] were 76 to 100% and not above 25%, respectively.
On Histamine H3 receptor [1], `O=C1CCc2cc(OCCCN3CCCCC3)ccc21` gave a Ki of 159 nM. Further, the inhibition at 10 µM is 26 to 50% in [2] and not above 25% in [3].
On to `COc1ccc2c(c1)C/C(=C\c1ccc(OCCCN3CCCCC3)cc1)C2=O`, for which the affinity at Histamine H3 receptor [1], expressed as Ki, was 33 nM. Moreover, the inhibition at 10 µM in [2] is 51 to 75%; in data set [3] it was not above 25%.
Taken in the same sequence, the figures for `O=C1CCc2cc(OCCN3CCCC3)ccc21` were 345 nM, not above 25% and 26 to 50%.
On Histamine H3 receptor [1], `O=C1CCc2ccc(OCCN3CCCC3)cc21` came in with an inhibition constant (Ki) of 6120 nM. Also, the inhibition at 10 µM was 26 to 50% in data set [2] and not above 25% in [3].
In data set [4], `O=C1/C(=C/c2ccc(OCCCN3CCCCC3)cc2)Cc2ccc(OCc3ccc(Br)cc3)cc21` returned an inhibition at 2 µM of 51 to 75%. The Ki at Histamine H3 receptor [1] was found to be 32 nM. The IC50 (commonly the concentration at which inhibition is half-maximal) worked out at 232 nM in data set [5], 5510 nM in [6] and 1460 nM in [8]. Moreover, the “inhibition (INH)” value in data set [7] is “Active”. In addition, the Ratio IC50 in the data set filed under Homo sapiens turned out to be 3.7.
As to `O=C1/C(=C/c2ccc(OCCCN3CCCCC3)cc2)Cc2cc(OCc3ccc(Br)cc3)ccc21`, the affinity at Histamine H3 receptor [1] corresponds to a Ki of 6.5 nM. Moreover, the IC50 is 262 nM in data set [5], more than 10000 nM in [6] and 276 nM in [8]. Also, in data set [9], the inhibition at 5 µM is 76 to 100%. Moreover, in data set [7], the “inhibition (INH)” value is recorded as “Active”. Besides, the Ratio IC50 in the data set filed under Homo sapiens is more than 36.
On Histamine H3 receptor [1], `COc1ccc2c(c1)C(=O)/C(=C/c1ccc(OCCCN3CCCCC3)cc1)C2` showed a Ki of 11 nM. In addition, the inhibition at 10 µM in data set [2] and in [3] was 51 to 75% each time.
Regarding `O=C(c1ccc(OCCCN2CCCCC2)cc1)C1CC1`, the Ki on Histamine H3 receptor [10] came to 1.6 nM; at Histamine H3 receptor [1] it was 11 nM. In addition, the IC50 in [6] is more than 50000 nM; in [8], 3880 nM. For the same compound, the Ratio IC50 in the data set listed under Homo sapiens is more than 12.
For `O=C1/C(=C/c2ccccc2)Cc2cc(OCCCN3CCCCC3)ccc21`, at Histamine H3 receptor [1], the Ki worked out at 3.9 nM. For the same compound, the inhibition at 10 µM in data set [2] was 51 to 75%; in data set [3], not above 25%.
Regarding `O=C1/C(=C/c2ccc(OCCCN3CCCCC3)cc2)Cc2cc(F)ccc21`, the Ki on Histamine H3 receptor [1] was 2.2 nM. The IC50 came out at 541 nM in data set [5], 9180 nM in data set [6] and 1930 nM in data set [8]. In [2], the inhibition at 10 µM lay within 76 to 100%. The “inhibition (INH)” value in data set [7] was “Active”. Further, the Ratio IC50 in the data set filed under Homo sapiens stood at 4.8.
Regarding `O=C1/C(=C/c2ccc(OCCCN3CCCCC3)cc2)Cc2ccccc21`, at Histamine H3 receptor [1], the Ki came to 2.1 nM. Also, the inhibition at 10 µM is 51 to 75% in [2] and not above 25% in data set [3].
